According to ChEMBL document CHEMBL4387745, “Development of bivalent compounds as potential neuroprotectants for Alzheimer's disease” (Bioorg Med Chem Lett, 2019):
The source made the active and inactive calls. The calls are words filed in the database; no cut-off is given here.

Legend:
Homo sapiens [1] = species on record: Homo sapiens; assay: Neuroprotective activity against tetracycline removal-induced oxidative stress in human MC65 cells assessed as reduction in accumulation of intracellular ROS at 1 uM incubated for 48 hrs by DCFH-DA staining-based fluorescence analysis relative to control; type: functional, cell-based
Outline: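 MC65 cells without TC given compound (1 μM) for 48 h, then incubated with DCFH-DA (25 μM) for 1 h. ROS given as percentage of fluorescence intensity relative to +TC control; error bars SEM, Student t-test versus −TC control.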

[2] = Neuroprotective activity against tetracycline removal-induced cytotoxicity in human MC65 cells assessed as increase in cell viability incubated for 72 hrs by MTT assay; type: functional, cell-based; settings: MC65, 72 h
Outline: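 MC65 cells (C99 expression under tetracycline suppression; cytotoxicity induced by TC removal) treated across a concentration range for 72 h under −TC, with +TC cultures as 100% viability reference. Viability read by MTT. EC50 reported as mean ± SEM of three independent experiments.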

[3] = Metal chelating activity assessed as compound-Zn2+ complex formation at 50 uM after 10 mins by UV-vis spectroscopy
Outline: (§1)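 Compound at 50 μM mixed with CuSO₄, FeCl₂ or ZnCl₂ (60 μM) at room temperature for 10 min; UV-vis spectrum then recorded from 300 to 550 nm.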

[4] = Metal chelating activity assessed as compound-Fe2+ complex formation at 50 uM after 10 mins by UV-vis spectroscopy; outline: as §1
[5] = Metal chelating activity assessed as compound-Cu2+ complex formation at 50 uM after 10 mins by UV-vis spectroscopy; outline: as §1
Homo sapiens [6] = species on record: Homo sapiens; assay: Neuroprotective activity against tetracycline removal-induced mitochondrial oxidative stress in human MC65 cells assessed as reduction in accumulation of mitoROS at 0.1 to 1 uM incubated for 48 hrs by MitoSOX red dye-based flow cytometric analysis relative to control; type: functional, cell-based
Outline: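 After TC removal, MC65 cells were exposed to compound at 1, 0.3 or 0.1 μM for 48 h, then loaded with MitoSOX (2.5 μM) for 30 min. Mitochondrial ROS expressed as percent fluorescence intensity versus +TC control; error bars SEM, Student t-test versus −TC control.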

Structure (SMILES) | Activity (Homo sapiens [1]) | EC50 [2] [nM] | Activity [3] | Activity [4] | Activity [5] | Activity (Homo sapiens [6])
COc1cc(/C=C/C(=O)C(Cc2cn(CCNC(=O)CCC(=O)NCCCN3CCN(CCCNC(=O)CCN4CCN(CCCO[C@H]5CC[C@@]6(C)C(=CC[C@H]7[C@@H]8CC[C@H]([C@H](C)CCCC(C)C)[C@@]8(C)CC[C@@H]76)C5)CC4)CC3)nn2)C(=O)/C=C/c2ccc(O)c(OC)c2)ccc1O | Active | 132 | – | – | – | –
COc1cc(/C=C/C(=O)C(Cc2cn(CCCCC(=O)NCCCN3CCN(CCCNC(=O)CCC(=O)NCCCN4CCN(CCCNC(=O)CO[C@H]5CC[C@@]6(C)C(=CC[C@H]7[C@@H]8CC[C@H]([C@H](C)CCCC(C)C)[C@@]8(C)CC[C@@H]76)C5)CC4)CC3)nn2)C(=O)/C=C/c2ccc(O)c(OC)c2)ccc1O | Active | 105 | – | – | – | –
COc1cc(/C=C/C(=O)C(Cc2cn(CCNC(=O)CCC(=O)NCCCN3CCN(CCCNC(=O)CO[C@H]4CC[C@@]5(C)C(=CC[C@H]6[C@@H]7CC[C@H]([C@H](C)CCCC(C)C)[C@@]7(C)CC[C@@H]65)C4)CC3)nn2)C(=O)/C=C/c2ccc(O)c(OC)c2)ccc1O | Active | 74.1 | – | – | – | –
COc1cc(/C=C/C(=O)C(Cc2cn(CCCCC(=O)NCCCN3CCN(CCCNC(=O)CO[C@H]4CC[C@@]5(C)C(=CC[C@H]6[C@@H]7CC[C@H]([C@H](C)CCCC(C)C)[C@@]7(C)CC[C@@H]65)C4)CC3)nn2)C(=O)/C=C/c2ccc(O)c(OC)c2)ccc1O | Active | 107 | – | – | – | –
COc1cc(/C=C/C(=O)C(Cc2cn(CCC(=O)NCCCN3CCN(CCCNC(=O)CO[C@H]4CC[C@@]5(C)C(=CC[C@H]6[C@@H]7CC[C@H]([C@H](C)CCCC(C)C)[C@@]7(C)CC[C@@H]65)C4)CC3)nn2)C(=O)/C=C/c2ccc(O)c(OC)c2)ccc1O | Active | 81.9 | inactive | Active | Active | Dose-dependent effect
COc1cc(/C=C/C(=O)C(Cc2cn(CCCCNC(=O)CCC(=O)NCCCN3CCN(CCCNC(=O)CO[C@H]4CC[C@@]5(C)C(=CC[C@H]6[C@@H]7CC[C@H]([C@H](C)CCCC(C)C)[C@@]7(C)CC[C@@H]65)C4)CC3)nn2)C(=O)/C=C/c2ccc(O)c(OC)c2)ccc1O | Active | 140 | – | – | – | –
COc1cc(/C=C/C(=O)C(Cc2cn(CCCCNC(=O)CCC(=O)NCCCN3CCN(CCCNC(=O)CCN4CCN(CCCO[C@H]5CC[C@@]6(C)C(=CC[C@H]7[C@@H]8CC[C@H]([C@H](C)CCCC(C)C)[C@@]8(C)CC[C@@H]76)C5)CC4)CC3)nn2)C(=O)/C=C/c2ccc(O)c(OC)c2)ccc1O | Active | 359 | – | – | – | –
COc1cc(/C=C/C(=O)C(Cc2cn(CCCCC(=O)NCCCN3CCN(CCCNC(=O)CCN4CCN(CCCO[C@H]5CC[C@@]6(C)C(=CC[C@H]7[C@@H]8CC[C@H]([C@H](C)CCCC(C)C)[C@@]8(C)CC[C@@H]76)C5)CC4)CC3)nn2)C(=O)/C=C/c2ccc(O)c(OC)c2)ccc1O | Active | 238 | – | – | – | –
COc1cc(/C=C/C(=O)C(Cc2cn(CCC(=O)NCCCN3CCN(CCCNC(=O)CCC(=O)NCCCN4CCN(CCCNC(=O)CO[C@H]5CC[C@@]6(C)C(=CC[C@H]7[C@@H]8CC[C@H]([C@H](C)CCCC(C)C)[C@@]8(C)CC[C@@H]76)C5)CC4)CC3)nn2)C(=O)/C=C/c2ccc(O)c(OC)c2)ccc1O | Active | 103 | – | – | – | –
COc1cc(/C=C/C(=O)C(Cc2cn(CCC(=O)NCCCN3CCN(CCCNC(=O)CCN4CCN(CCCO[C@H]5CC[C@@]6(C)C(=CC[C@H]7[C@@H]8CC[C@H]([C@H](C)CCCC(C)C)[C@@]8(C)CC[C@@H]76)C5)CC4)CC3)nn2)C(=O)/C=C/c2ccc(O)c(OC)c2)ccc1O | Active | 136 | inactive | Active | Active | –
